# Screening data from PubChem BioAssay.
# In the library only some 9.4% were active in any assay of this set; here they are far more common.
# CSC inhib = cancer stem cell inhibition. inhibition, % at 7.5 µM. 300,000 tested, 1.1% active. cancer stem cell-like cells viability, luminescence. AID 2717; in the data active = inhibition above about 75%; tested in HMLE shEcad cells
# Beta cell apopt = beta cell apoptosis inhibition | protection from apoptosis, % (test concentration not listed) | INS-1E cytokine-induced death, ATP luminescence, 48 h; percent of positive-control rescue, neutral wells zero | 300,000 tested, 0.8% active | AID 435005;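 active = Every replicate reaches about 75%, or at least half do and their mean reaches it too, limit read from the data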;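 also: 0% = cytokine-treated negative control wells and 100% = positive control rescue; higher means more ATP so stronger rescue from cytokine killing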
# Mdm2-MdmX inh = inhibitors of human Mdm2/MdmX interaction | SaOS-2 split-luciferase Mdm2/MdmX complementation, luminescence | inhibition, % at 8 µM | 330,000 tested, 3% active | AID 485346;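 active = inhibition of at least 50% at 8 µM in the primary screen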
# Target sequence (O15151 whole entry, looked up): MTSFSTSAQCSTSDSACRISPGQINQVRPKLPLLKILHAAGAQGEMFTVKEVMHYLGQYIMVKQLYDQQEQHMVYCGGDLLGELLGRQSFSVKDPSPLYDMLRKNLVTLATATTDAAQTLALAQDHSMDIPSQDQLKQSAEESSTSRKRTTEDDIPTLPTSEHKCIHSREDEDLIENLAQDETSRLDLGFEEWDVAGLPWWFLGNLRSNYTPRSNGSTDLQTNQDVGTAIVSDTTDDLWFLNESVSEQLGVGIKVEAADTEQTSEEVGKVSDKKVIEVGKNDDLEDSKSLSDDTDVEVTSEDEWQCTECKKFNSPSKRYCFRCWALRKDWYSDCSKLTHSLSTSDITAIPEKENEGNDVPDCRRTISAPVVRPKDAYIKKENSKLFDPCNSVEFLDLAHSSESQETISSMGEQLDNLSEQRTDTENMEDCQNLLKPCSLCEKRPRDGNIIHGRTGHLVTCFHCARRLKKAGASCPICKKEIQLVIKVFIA
# Target sequence (Q00987 whole entry, looked up): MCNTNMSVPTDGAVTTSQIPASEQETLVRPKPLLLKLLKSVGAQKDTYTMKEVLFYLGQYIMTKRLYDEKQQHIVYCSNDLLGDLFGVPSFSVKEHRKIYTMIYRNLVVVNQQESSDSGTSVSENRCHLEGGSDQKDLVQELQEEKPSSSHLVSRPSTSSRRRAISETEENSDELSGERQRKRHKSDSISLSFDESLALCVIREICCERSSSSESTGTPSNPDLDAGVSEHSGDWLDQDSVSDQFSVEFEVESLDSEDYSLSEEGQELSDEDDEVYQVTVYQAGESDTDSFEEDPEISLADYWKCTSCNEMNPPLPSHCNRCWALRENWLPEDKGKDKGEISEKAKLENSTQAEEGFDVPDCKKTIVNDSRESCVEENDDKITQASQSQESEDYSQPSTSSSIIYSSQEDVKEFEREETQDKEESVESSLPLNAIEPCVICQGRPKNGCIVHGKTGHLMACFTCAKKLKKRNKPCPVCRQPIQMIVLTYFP
# T cruzi repl = blocks replication of Trypanosoma cruzi | T. cruzi beta-gal in NIH3T3, luminescence, 90 h | inhibition, % (concentration not given with the values) | 300,000 tested, 1.4% active;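 active = mean inhibition across valid replicates above about 55%, limit read from the data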;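 also: signal also drops with host cell toxicity which is not excluded here; 0% = plate median of DMSO wells and 100% = zero luminescence signal; higher percent means less beta-gal luminescence so fewer parasites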
#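 Read-out: Parasite load inhibition, % | Test system: Mouse NIH/3T3 fibroblasts infected with β-gal-expressing T. cruzi Tulahuen C4 | Amount: 5,000 cells/well | Medium: DMEM, 2% fetal bovine serum | Signal: GalScreen β-gal luminescence, detergent lysis, 60 min | Timing: 3 h attach, ≥90 h co-culture | Also added: Tulahuen C4 trypomastigotes, 5000/well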
# SKKanGAS inh = blocks kanamycin growth of S. pyogenes SKKanGAS strain | BacTiter-Glo, 6 h | inhibition, % at 7.5 µM | 300,000 tested, 1.3% active;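 active = mean replicate score, as percent of positive control median, at least 50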;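 also: strain carries kanamycin resistance gene driven by streptokinase promoter and grows in 40 µg/ml kanamycin; loss of luminescence reflects streptokinase promoter inhibition or plain growth inhibition; 0% = median of DMSO wells and 100% = positive control at its reference dose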
# Lmaj promast = Leishmania major promastigote growth inhibition; inhibition, % at 10 µM; Leishmania major promastigotes, resazurin fluorescence viability; 200,000 tested, 9% active; in the data active = inhibition above about 50%;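 also: promastigotes grown with compound for 44 hours at 28 °C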
# Mdm2 MdmX conf = confirmation of human Mdm2/MdmX interaction inhibitors; AID 489028; 10,000 tested, 55% active; shares compounds with Mdm2-MdmX inh; inhibition, % at 8 µM; Mdm2-MdmX binding, luminescent assay; in the data active = inhibition above about 40%
# FLuc counter = full-length luciferase inhibition in Mdm2/MdmX counter-screen | inhibition, % at 8 µM | SaOS-2 full-length luciferase counterscreen, luminescence | AID 504607 | shares compounds with Mdm2-MdmX inh | 6,200 tested, 77% active;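 active = mean inhibition at 8 µM reaching about 37%, which flags the compound as non-specific, limit read from the data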;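 also: p53-null SaOS-2 cells with luciferase driven by a doxycycline-inducible promoter; compound on cells about two nights before reading with doxycycline added after day one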
# Active calls of the source: *; ? = inconclusive; · = not tested or not shown.
SMILES,CSC inhib,Beta cell apopt,Mdm2-MdmX inh,T cruzi repl,SKKanGAS inh,Lmaj promast,Mdm2 MdmX conf,FLuc counter
Cc1ccc2nc3c(c(C(=O)O)c2c1)CCC3,7,-6,-16,-7,-7,-5,·,·
O=C(c1ccccc1)c1cccc[n+]1[O-],-12,-6,23,-13,-1,·,·,·
O=C(CCCCCn1c(=S)[nH]c2ccc(N3CCOCC3)cc2c1=O)NCCc1ccccc1,39,-3,51*,33,5,5,-10,·
CN1CCN(CC/C=C2/c3ccccc3Sc3ccc(S(=O)(=O)N(C)C)cc32)CC1,0,-8,67*,29,-2,·,27,·
COc1ccc(Nc2nc(N)c([N+](=O)[O-])c(NC3CCCCC3)n2)cc1,101*,3,70*,18,32,·,12,·
COc1ccc(N2C(=O)c3ccc(C(=O)Nc4ccccc4OC)cc3C2=O)cc1,-10,3,15,2,8,·,·,·
O=C(NCC1OCCc2ccccc21)c1cc(COc2c(F)cccc2F)on1 (centres undefined),-7,·,4,24,-6,2,·,·
Cc1ccc2cc(CN(Cc3ccco3)S(=O)(=O)c3c(C)ccc4nsnc34)c(=O)[nH]c2c1,-11,-11,-11,21,8,23,·,·
OC(CNCCc1ccc(Cl)cc1)COc1cc(Cl)ccc1Cl (centres undefined),28,-3,24,?,12,·,·,·
COc1ccc(-c2nc(NC(=O)c3ccccc3)sc2-c2ccc([N+](=O)[O-])cc2)cc1,27,3,64*,10,10,3,10,·
COc1ccc(OC)c2[nH]c(=O)c(CCNC(=O)c3cccs3)cc12,-14,-10,3,3,6,11,·,·
Cn1c(=S)[nH]c2[nH]c(=O)cnc2c1=O,-8,0,11,-3,-1,12,·,·
COc1ccc(CCN2CCCn3c2nc2c3c(=O)n(CC(C)C)c(=O)n2C)cc1OC,2,5,-6,16,2,·,·,·
CCN1C(=O)c2cccc3c(NC(=O)c4ccc5c(c4)OCCO5)ccc1c23,-14,-19,51*,3,0,-7,4,·
O=S(=O)(CCSc1ccccn1)c1nc2ccccc2s1,58,-3,80*,18,8,31,48*,39*
COC(=O)c1ccc(-c2csc(NC(=O)c3ccc(S(=O)(=O)N4CCc5ccccc5C4)cc3)n2)cc1,·,-6,51*,-2,15,4,10,·
Cc1cccc(COCC(Cc2ccccc2)N2CCN(C(=O)c3ccc(C(F)(F)F)cc3)CCC2=O)c1 (centres undefined),33,-2,57*,35,35,21,9,·
CCn1nc([N+](=O)[O-])c(C(C#N)c2nc3cc(C(F)(F)F)ccc3s2)c(Cl)c1=O (centres undefined),112*,14,76*,-16,28,-5,72*,50*
CCOc1ccc(-c2csc(/C(C#N)=C\c3ccc(O)c([N+](=O)[O-])c3)n2)cc1,108*,74,96*,9,101*,-3,83*,52*
Cc1cc(NC(=O)Cc2ccccc2)nc2c1c(=O)oc1ccccc12,44,9,74*,-2,2,-2,32,·
C=CCNc1nc2c(c(=O)[nH]c(=O)n2C)n1CC(O)COc1ccc2ccccc2c1 (centres undefined),·,·,59*,3,-7,·,20,·
CCN(CC)CCCNC(=O)c1cc(-c2ccccc2)c(N2CCCCC2)s1,83*,20,76*,28,1,·,54*,66*
Fc1ccc(/C=N/N2CCN(Cc3ccccc3)CC2)cc1,-5,-5,-3,10,6,·,·,·
CCCN1CCC(=O)N([C@H](CN=[N+]=[N-])Cc2ccccc2)CC1,4,-4,3,15,4,·,·,·
COc1ccc2nc(C)cc(N/N=C/c3ccccc3)c2c1,97*,96*,100*,·,·,·,26,·
SMILES,CSC inhib,Beta cell apopt,Mdm2-MdmX inh,T cruzi repl,SKKanGAS inh,Lmaj promast,Mdm2 MdmX conf,FLuc counter
CC(Oc1cccnc1[N+](=O)[O-])C(=O)N1CCc2ccccc21 (centres undefined),8,1,18,·,·,·,·,·
CCOC(=O)Cn1cc(/C=N/NC(=O)c2cc3ccccc3o2)c2ccccc21,-34,0,10,5,18,·,·,·
CCOc1ccc(Nc2oc(-c3cccc(Cl)c3)nc2C#N)cc1,0,6,51*,-6,-5,5,1,·
O=[N+]([O-])c1ccc(O)c(-c2nc(-c3ccccc3)c(-c3cccs3)[nH]2)c1,100*,49,85*,-2,102*,38,89*,49*
COc1ccc(OC2C(=O)N(Cc3ccc(F)cc3)C2c2ccc(OC)c(OC)c2)cc1 (centres undefined),·,·,-13,25,-1,6,·,·
CCOc1ccc(C2NCCc3cc(OC)c(OC)cc32)cc1OC (centres undefined),-2,10,33,29,-5,·,·,·
Cc1nc(N2CCCCC2)sc1C(=O)c1ccc(Cl)c([N+](=O)[O-])c1,58,4,69*,14,0,19,24,·
C=CC[C@@H](CC(=O)OC(C)(C)C)C(=O)OC[C@H]1CCCN1C(=O)[C@@H](CC=C)CC(=O)NCCO,-4,-4,-10,·,·,·,·,·
Cc1ccc(Oc2cc(NC(=O)CCCn3nc([N+](=O)[O-])c(Cl)c3C)cc([N+](=O)[O-])c2)cc1,-2,3,20,52,5,24,·,·
Cc1nn(CC(=O)Nc2ccc3c(c2)nc(CCN2CCCCC2)n3C)c(=O)c2ccccc12,·,·,38,14,-2,3,·,·
CCc1nnc(NC(=O)C2=CCN(S(=O)(=O)c3ccc(F)cc3)CC2)s1,0,-11,8,2,-7,·,·,·
FC(F)Oc1ccc(-c2c[n+]3c(n2-c2ccccc2)CCCCC3)cc1,-8,8,-5,36,0,·,·,·
CCCn1c2ccccc2c2cnn(CC(=O)NC3CCCC(C)C3C)c(=O)c21 (centres undefined),-14,-6,89*,1,1,·,-2,·
COc1cccc2sc(/N=C/N(C)C)nc12,7,-3,-4,-16,-14,·,·,·
COc1cc(CNC(C)(C)CO)cc(Br)c1OCc1ccc(Cl)cc1Cl,?,3,55*,50,1,100*,40*,102*
Cc1cc(CN(C)C(=O)CC2C(=O)NCCN2Cc2c(F)cccc2Cl)on1 (centres undefined),-2,4,10,3,10,·,·,·
N/C(=N\OC(=O)N1CCOCC1)c1ccccc1,26,2,64*,45,2,11,6,·
COC(=O)c1ccc(/C=N/NC(=O)CC(=O)NCc2cccnc2)cc1,-4,-5,6,-11,-17,7,·,·
